From ChEMBL document CHEMBL4138242, “Synthesis and antibacterial evaluation of novel cationic chalcone derivatives possessing broad spectrum antibacterial activity” (Eur J Med Chem, 2018)

What was measured:
[1] = test system: Klebsiella pneumoniae; experiment: Antibacterial activity against drug-resistant carbapenemase producing Klebsiella pneumoniae clinical isolate KP-14-1 after 16 to 20 hrs by broth microdilution method; assay type: functional
Outline: (§1)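 CLSI broth microdilution in Mueller-Hinton broth. A 4-6 h culture was diluted to about 10⁶ CFU/mL and mixed 1:1 with compound dilutions prepared at 256 to 0.5 µg/mL from aqueous stocks. Plates were incubated at 37 °C for 16-20 h and read visually for MIC. Each concentration was run in duplicate, and the experiment was repeated at least twice. Vancomycin and meropenem were comparators.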

[2] = test system: Staphylococcus aureus; experiment: Antibacterial activity against Staphylococcus aureus ATCC 29213 after 16 to 20 hrs by broth microdilution method; assay type: functional
Outline: (§2)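 Broth microdilution per CLSI. Bacteria grown 4-6 h (about 10⁸ CFU/mL), then diluted to about 10⁶ CFU/mL. Medium: Mueller-Hinton broth, except Luria-Bertani broth for E. coli. Compounds in sterile water, twofold series 256-0.5 µg/mL, mixed 1:1 with inoculum, 37 °C for 16-20 h. MIC is the lowest concentration without visible growth. Duplicate wells; experiment repeated at least twice.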

[3] = test system: Klebsiella pneumoniae; experiment: Antibacterial activity against drug-resistant carbapenemase producing Klebsiella pneumoniae clinical isolate KP-14-8 after 16 to 20 hrs by broth microdilution method; assay type: functional; outline: as §1
[4] = test system: Enterococcus faecalis; experiment: Antibacterial activity against Enterococcus faecalis ATCC 29212 after 16 to 20 hrs by broth microdilution method; assay type: functional; outline: as §2
[5] = test system: Klebsiella pneumoniae; experiment: Antibacterial activity against drug-resistant carbapenemase producing Klebsiella pneumoniae clinical isolate KP-14-4 after 16 to 20 hrs by broth microdilution method; assay type: functional; outline: as §1
[6] = test system: Escherichia coli; experiment: Antibacterial activity against drug-resistant NDM1 producing Escherichia coli clinical isolate EA-14-61 after 16 to 20 hrs by broth microdilution method; assay type: functional; outline: as §1
[7] = test system: Escherichia coli; experiment: Antibacterial activity against drug-resistant NDM1 producing Escherichia coli clinical isolate Ecl-14-59 after 16 to 20 hrs by broth microdilution method; assay type: functional; outline: as §1
[8] = test system: Staphylococcus aureus; experiment: Antibacterial activity against methicillin-resistant Staphylococcus aureus clinical isolate 1208143 after 16 to 20 hrs by broth microdilution method; assay type: functional; outline: as §1
[9] = test system: Escherichia coli; experiment: Antibacterial activity against drug-resistant NDM1 producing Escherichia coli clinical isolate EC-14-54 after 16 to 20 hrs by broth microdilution method; assay type: functional; outline: as §1
[10] = test system: Escherichia coli; experiment: Antibacterial activity against drug-resistant NDM1 producing Escherichia coli clinical isolate EC-13-49 after 16 to 20 hrs by broth microdilution method; assay type: functional; outline: as §1
[11] = Hemolytic activity in sheep RBC after 1 hr; assay type: ADME, cell-based, Ovis aries, Erythrocyte; conditions: sheep red blood cells (erythrocytes)
Outline: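 Sheep red blood cells (150 µL suspension) mixed with 50 µL of compound dilutions (5120-10 µg/mL), 1 h at 37 °C, then centrifuged. Supernatant read at 540 nm. Percent hemolysis calculated relative to RBC-only control (0%) and 0.1% Triton X-100 (100%).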

[12] = test system: Escherichia coli; experiment: Antibacterial activity against drug-resistant NDM1 producing Escherichia coli clinical isolate SM-15-84 after 16 to 20 hrs by broth microdilution method; assay type: functional; outline: as §1
[13] = test system: Klebsiella pneumoniae; experiment: Antibacterial activity against drug-resistant carbapenemase producing Klebsiella pneumoniae clinical isolate KP-13-55 after 16 to 20 hrs by broth microdilution method; assay type: functional; outline: as §1
[14] = test system: Klebsiella pneumoniae; experiment: Antibacterial activity against drug-resistant carbapenemase producing Klebsiella pneumoniae clinical isolate KP-14-45 after 16 to 20 hrs by broth microdilution method; assay type: functional; outline: as §1
[15] = test system: Staphylococcus aureus; experiment: Antibacterial activity against methicillin-resistant Staphylococcus aureus clinical isolate 20131012632sau after 16 to 20 hrs by broth microdilution method; assay type: functional; outline: as §1
[16] = test system: Staphylococcus aureus; experiment: Antibacterial activity against methicillin-resistant Staphylococcus aureus clinical isolate 1104060 after 16 to 20 hrs by broth microdilution method; assay type: functional; outline: as §1
[17] = test system: Klebsiella pneumoniae; experiment: Antibacterial activity against drug-resistant carbapenemase producing Klebsiella pneumoniae clinical isolate KP-14-2 after 16 to 20 hrs by broth microdilution method; assay type: functional; outline: as §1
[18] = test system: Klebsiella pneumoniae; experiment: Antibacterial activity against drug-resistant carbapenemase producing Klebsiella pneumoniae clinical isolate KP-14-3 after 16 to 20 hrs by broth microdilution method; assay type: functional; outline: as §1
[19] = test system: Escherichia coli; experiment: Antibacterial activity against drug-resistant NDM1 producing Escherichia coli clinical isolate CF-13-61 after 16 to 20 hrs by broth microdilution method; assay type: functional; outline: as §1
[20] = test system: Escherichia coli; experiment: Antibacterial activity against drug-resistant NDM1 producing Escherichia coli clinical isolate Ecl-14-56 after 16 to 20 hrs by broth microdilution method; assay type: functional; outline: as §1
[21] = test system: Staphylococcus aureus; experiment: Antibacterial activity against methicillin-resistant Staphylococcus aureus clinical isolate 20130911034sau after 16 to 20 hrs by broth microdilution method; assay type: functional; outline: as §1
[22] = test system: Klebsiella pneumoniae; experiment: Antibacterial activity against drug-resistant carbapenemase producing Klebsiella pneumoniae clinical isolate KP-13-45 after 16 to 20 hrs by broth microdilution method; assay type: functional; outline: as §1
[23] = test system: Staphylococcus aureus; experiment: Antibacterial activity against methicillin-resistant Staphylococcus aureus clinical isolate 1105183 cono7 after 16 to 20 hrs by broth microdilution method; assay type: functional; outline: as §1
[24] = test system: Klebsiella pneumoniae; experiment: Antibacterial activity against drug-resistant carbapenemase producing Klebsiella pneumoniae clinical isolate EC-13-23 after 16 to 20 hrs by broth microdilution method; assay type: functional; outline: as §1
[25] = test system: Escherichia coli; experiment: Antibacterial activity against drug-resistant NDM1 producing Escherichia coli clinical isolate Ecl-14-58 after 16 to 20 hrs by broth microdilution method; assay type: functional; outline: as §1
[26] = test system: Escherichia coli; experiment: Antibacterial activity against drug-resistant NDM1 producing Escherichia coli clinical isolate KP-13-58 after 16 to 20 hrs by broth microdilution method; assay type: functional; outline: as §1
[27] = test system: Escherichia coli; experiment: Antibacterial activity against drug-resistant NDM1 producing Escherichia coli clinical isolate Ecl-13-62 after 16 to 20 hrs by broth microdilution method; assay type: functional; outline: as §1
[28] = test system: Salmonella enterica; experiment: Antibacterial activity against Salmonella enterica ATCC 13076 after 16 to 20 hrs by broth microdilution method; assay type: functional; outline: as §2
[29] = test system: Klebsiella pneumoniae; experiment: Antibacterial activity against drug-resistant carbapenemase producing Klebsiella pneumoniae clinical isolate KP-14-18 after 16 to 20 hrs by broth microdilution method; assay type: functional; outline: as §1
[30] = test system: Klebsiella pneumoniae; experiment: Antibacterial activity against drug-resistant carbapenemase producing Klebsiella pneumoniae clinical isolate KP-14-5 after 16 to 20 hrs by broth microdilution method; assay type: functional; outline: as §1
[31] = test system: Staphylococcus aureus; experiment: Antibacterial activity against methicillin-resistant Staphylococcus aureus clinical isolate 0906202 after 16 to 20 hrs by broth microdilution method; assay type: functional; outline: as §1
[32] = test system: Staphylococcus aureus; experiment: Antibacterial activity against methicillin-resistant Staphylococcus aureus clinical isolate 0831010 after 16 to 20 hrs by broth microdilution method; assay type: functional; outline: as §1
[33] = test system: Staphylococcus aureus; experiment: Antibacterial activity against methicillin-resistant Staphylococcus aureus clinical isolate 1207007 after 16 to 20 hrs by broth microdilution method; assay type: functional; outline: as §1
[34] = test system: Escherichia coli; experiment: Antibacterial activity against drug-resistant NDM1 producing Escherichia coli clinical isolate 1460 after 16 to 20 hrs by broth microdilution method; assay type: functional; outline: as §1
[35] = test system: Escherichia coli; experiment: Antibacterial activity against Escherichia coli ATCC 25922 after 16 to 20 hrs by broth microdilution method; assay type: functional; outline: as §2
[36] = test system: Klebsiella pneumoniae; experiment: Antibacterial activity against drug-resistant carbapenemase producing Klebsiella pneumoniae clinical isolate KP-13-54 after 16 to 20 hrs by broth microdilution method; assay type: functional; outline: as §1
[37] = test system: Escherichia coli; experiment: Antibacterial activity against drug-resistant NDM1 producing Escherichia coli clinical isolate CF-15-61 after 16 to 20 hrs by broth microdilution method; assay type: functional; outline: as §1
[38] = test system: Staphylococcus aureus; experiment: Antibacterial activity against methicillin-resistant Staphylococcus aureus clinical isolate 1-may after 16 to 20 hrs by broth microdilution method; assay type: functional; outline: as §1

SMILES | MIC [1] | MIC [2] | MIC [3] | MIC [4] | MIC [5] | MIC [6] | MIC [7] | MIC [8] | MIC [9] | MIC [10] | HC50 at 1 h [11] | MIC [12] | MIC [13] | MIC [14] | MIC [15] | MIC [16] | MIC [17] | MIC [18] | MIC [19] | MIC [20] | further results
CCCCCCCC[N+](C)(C)CC(=O)Nc1ccc(C(=O)/C=C/c2cccs2)cc1.[Cl-] | 8 µg/mL | 0.5 µg/mL | 8 µg/mL | 1 µg/mL | 8 µg/mL | 8 µg/mL | 8 µg/mL | 2 µg/mL | 4 µg/mL | 4 µg/mL | 133 µg/mL | 4 µg/mL | 16 µg/mL | 16 µg/mL | 4 µg/mL | 16 µg/mL | 2 µg/mL | 8 µg/mL | 8 µg/mL | 8 µg/mL | MIC [21]: 1 µg/mL; MIC [22]: 8 µg/mL; MIC [23]: 1 µg/mL; MIC [24]: 8 µg/mL; MIC [25]: 8 µg/mL; MIC [26]: 2 µg/mL; MIC [27]: 8 µg/mL; MIC [28]: 8 µg/mL; MIC [29]: 16 µg/mL; MIC [30]: 8 µg/mL; MIC [31]: 1 µg/mL; MIC [32]: 0.5 µg/mL; MIC [33]: 1 µg/mL; MIC [34]: 2 µg/mL; MIC [35]: 4 µg/mL; MIC [36]: 8 µg/mL; MIC [37]: 8 µg/mL; MIC [38]: 2 µg/mL
CCCCCCCC[N+](C)(C)CC(=O)Nc1ccc(C(=O)/C=C/c2ccco2)cc1.[Cl-] | 32 µg/mL | 1 µg/mL | 16 µg/mL | 4 µg/mL | 16 µg/mL | 16 µg/mL | 16 µg/mL | 2 µg/mL | 32 µg/mL | 16 µg/mL | 137 µg/mL | 32 µg/mL | 32 µg/mL | 32 µg/mL | 8 µg/mL | 32 µg/mL | 2 µg/mL | 32 µg/mL | 64 µg/mL | 16 µg/mL | MIC [21]: 2 µg/mL; MIC [22]: 32 µg/mL; MIC [23]: 4 µg/mL; MIC [24]: 8 µg/mL; MIC [25]: 16 µg/mL; MIC [26]: 4 µg/mL; MIC [27]: 8 µg/mL; MIC [28]: 16 µg/mL; MIC [29]: 32 µg/mL; MIC [30]: 16 µg/mL; MIC [31]: 16 µg/mL; MIC [32]: 2 µg/mL; MIC [33]: 2 µg/mL; MIC [34]: 16 µg/mL; MIC [35]: 4 µg/mL; MIC [36]: 16 µg/mL; MIC [37]: 16 µg/mL; MIC [38]: 4 µg/mL
